Reference: ChEMBL document CHEMBL1151705, “Novel azalides derived from 16-membered macrolides. Part II: Isolation of the linear 9-formylcarboxylic acid and its sequential macrocyclization with an amino alcohol or an azidoamine” (2008)
≈ marks a conversion by molar mass, not a printed value.

Tests used:
Format in all cases: functional
Streptococcus pneumoniae [1] = experiment: Antimicrobial activity against Streptococcus pneumoniae 8 expressing inducible ermB after 20 hrs by agar dilution method
Procedure, shortened: (§1)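 Streptococci, H. influenzae and M. catarrhalis were precultured on blood agar plates. Suspensions of about 10⁶ CFU/ml were inoculated onto sensitivity disk agar supplemented with 5% horse blood and incubated at 37 °C for 20 h. MIC was read as the lowest drug concentration with no visible growth.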

Streptococcus pneumoniae [2] = experiment: Antimicrobial activity against Streptococcus pneumoniae 9 expressing mefA after 20 hrs by agar dilution method; details: Streptococcus pneumoniae, 20 h; read-out: MIC; procedure, shortened: as §1
Streptococcus pneumoniae [3] = experiment: Antimicrobial activity against Streptococcus pneumoniae 10 expressing mefA after 20 hrs by agar dilution method; details: Streptococcus pneumoniae, 20 h; read-out: MIC; procedure, shortened: as §1
Streptococcus pyogenes [4] = experiment: Antimicrobial activity against drug-susceptible Streptococcus pyogenes 1 after 20 hrs by agar dilution method; details: Streptococcus pyogenes, 20 h; read-out: MIC; procedure, shortened: as §1
Streptococcus pyogenes [5] = experiment: Antimicrobial activity against Streptococcus pyogenes 2 constitutively expressing ermB after 20 hrs by agar dilution method; procedure, shortened: as §1
Streptococcus pyogenes [6] = experiment: Antimicrobial activity against Streptococcus pyogenes 3 expressing mefA after 20 hrs by agar dilution method; details: Streptococcus pyogenes, 20 h; read-out: MIC; procedure, shortened: as §1
Moraxella catarrhalis [7] = experiment: Antimicrobial activity against drug-susceptible Moraxella catarrhalis 1 after 20 hrs by agar dilution method; procedure, shortened: as §1
Moraxella catarrhalis [8] = experiment: Antimicrobial activity against drug-susceptible Moraxella catarrhalis 2 after 20 hrs by agar dilution method; details: Moraxella catarrhalis, 20 h; read-out: MIC; procedure, shortened: as §1
Haemophilus influenzae [9] = experiment: Antimicrobial activity against drug-susceptible Haemophilus influenzae 1 after 20 hrs by agar dilution method; details: Haemophilus influenzae, 20 h; read-out: MIC; procedure, shortened: as §1
Haemophilus influenzae [10] = experiment: Antimicrobial activity against drug-susceptible Haemophilus influenzae 2 after 20 hrs by agar dilution method; details: Haemophilus influenzae, 20 h; read-out: MIC; procedure, shortened: as §1
Haemophilus influenzae [11] = experiment: Antimicrobial activity against drug-susceptible Haemophilus influenzae 3 after 20 hrs by agar dilution method; details: Haemophilus influenzae, 20 h; read-out: MIC; procedure, shortened: as §1
Haemophilus influenzae [12] = experiment: Antimicrobial activity against drug-susceptible Haemophilus influenzae 4 after 20 hrs by agar dilution method; details: Haemophilus influenzae, 20 h; read-out: MIC; procedure, shortened: as §1
Staphylococcus aureus [13] = experiment: Antimicrobial activity against drug-susceptible Staphylococcus aureus 209P JC-1 after 20 hrs by agar dilution method; details: Staphylococcus aureus, 209P, 20 h; read-out: MIC
Procedure, shortened: (§2)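 Agar dilution MIC. S. aureus seed culture was grown in sensitivity test broth. Cell suspension (about 10⁶ CFU/ml) was inoculated onto sensitivity disk agar with 5% horse blood and incubated at 37 °C for 20 h. MIC was the lowest drug concentration that prevented visible growth.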

Staphylococcus aureus [14] = experiment: Antimicrobial activity against drug-susceptible Staphylococcus aureus 2 after 20 hrs by agar dilution method; details: Staphylococcus aureus, 20 h; read-out: MIC; procedure, shortened: as §2
Staphylococcus aureus [15] = experiment: Antimicrobial activity against drug-susceptible Staphylococcus aureus 3 after 20 hrs by agar dilution method; details: Staphylococcus aureus, 20 h; read-out: MIC; procedure, shortened: as §2
Staphylococcus aureus [16] = experiment: Antimicrobial activity against Staphylococcus aureus 4 constitutively expressing ermA after 20 hrs by agar dilution method; procedure, shortened: as §2
Staphylococcus aureus [17] = experiment: Antimicrobial activity against Staphylococcus aureus 5 expressing inducible ermB after 20 hrs by agar dilution method; details: Staphylococcus aureus, 20 h; read-out: MIC; procedure, shortened: as §2
Streptococcus pneumoniae [18] = experiment: Antimicrobial activity against drug-susceptible Streptococcus pneumoniae DP1 Type1 after 20 hrs by agar dilution method; details: Streptococcus pneumoniae, 20 h; read-out: MIC; procedure, shortened: as §1
Streptococcus pneumoniae [19] = experiment: Antimicrobial activity against drug-susceptible Streptococcus pneumoniae 2 after 20 hrs by agar dilution method; details: Streptococcus pneumoniae, 20 h; read-out: MIC; procedure, shortened: as §1
Streptococcus pneumoniae [20] = experiment: Antimicrobial activity against drug-susceptible Streptococcus pneumoniae 3 after 20 hrs by agar dilution method; details: Streptococcus pneumoniae, 20 h; read-out: MIC; procedure, shortened: as §1
Streptococcus pneumoniae [21] = experiment: Antimicrobial activity against Streptococcus pneumoniae 4 constitutively expressing ermB after 20 hrs by agar dilution method; details: Streptococcus pneumoniae, 20 h; read-out: MIC; procedure, shortened: as §1
Streptococcus pneumoniae [22] = experiment: Antimicrobial activity against Streptococcus pneumoniae 5 constitutively expressing ermB/mefA after 20 hrs by agar dilution method; details: Streptococcus pneumoniae, 20 h; read-out: MIC; procedure, shortened: as §1
Streptococcus pneumoniae [23] = experiment: Antimicrobial activity against Streptococcus pneumoniae 6 constitutively expressing ermB after 20 hrs by agar dilution method; details: Streptococcus pneumoniae, 20 h; read-out: MIC; procedure, shortened: as §1
Streptococcus pneumoniae [24] = experiment: Antimicrobial activity against Streptococcus pneumoniae 7 expressing inducible ermB after 20 hrs by agar dilution method; details: Streptococcus pneumoniae, 20 h; read-out: MIC; procedure, shortened: as §1
Staphylococcus aureus [25] = experiment: Antimicrobial activity against Staphylococcus aureus 6 expressing inducible ermB after 20 hrs by agar dilution method; procedure, shortened: as §2
[26] = Streptococcus pneumoniae, 20 h, read-out: MIC
[27] = Moraxella catarrhalis, 20 h, read-out: MIC

MIC (Streptococcus pneumoniae [2]) [µg/mL]	MIC (Streptococcus pneumoniae [3]) [µg/mL]	MIC (Streptococcus pyogenes [4]) [µg/mL]	MIC (Streptococcus pyogenes [5]) [µg/mL]	MIC (Streptococcus pyogenes [6]) [µg/mL]	MIC (Moraxella catarrhalis [8]) [µg/mL]	MIC (Haemophilus influenzae [9]) [µg/mL]	MIC (Haemophilus influenzae [10]) [µg/mL]	MIC (Haemophilus influenzae [11]) [µg/mL]	MIC (Haemophilus influenzae [12]) [µg/mL]	MIC (Staphylococcus aureus [13]) [µg/mL]	MIC (Staphylococcus aureus [14]) [µg/mL]	MIC (Staphylococcus aureus [15]) [µg/mL]	MIC (Staphylococcus aureus [16]) [µg/mL]	MIC (Staphylococcus aureus [17]) [µg/mL]	MIC (Streptococcus pneumoniae [18]) [µg/mL]	MIC (Streptococcus pneumoniae [19]) [µg/mL]	MIC (Streptococcus pneumoniae [20]) [µg/mL]	MIC (Streptococcus pneumoniae [21]) [µg/mL]	MIC (Streptococcus pneumoniae [22]) [µg/mL]	also measured	Structure (SMILES)
0.015 (≈ 0.0152 µM)	0.015 (≈ 0.0152 µM)	0.015 (≈ 0.0152 µM)	> 128	0.13 (≈ 0.132 µM)	1 (≈ 1.01 µM)	32 (≈ 32.4 µM)	2 (≈ 2.02 µM)	8 (≈ 8.1 µM)	8 (≈ 8.1 µM)	0.13 (≈ 0.132 µM)	0.25 (≈ 0.253 µM)	0.13 (≈ 0.132 µM)	> 128	0.13 (≈ 0.132 µM)	< 0.008	0.015 (≈ 0.0152 µM)	< 0.008	128 (≈ 130 µM)	128 (≈ 130 µM)	MIC (Streptococcus pneumoniae [1]; [26]): 4 µg/mL (≈ 4.05 µM); MIC (Moraxella catarrhalis [7]; [27]): 1 µg/mL (≈ 1.01 µM); MIC (Streptococcus pneumoniae [23]): 128 µg/mL (≈ 130 µM); MIC (Streptococcus pneumoniae [24]): 4 µg/mL (≈ 4.05 µM); MIC (Staphylococcus aureus [25]): 0.25 µg/mL (≈ 0.253 µM)	CCOC(=O)[C@H]1[C@H](C)O[C@@H](O[C@H]2[C@H](N(C)C)[C@@H](O)[C@H](O[C@H]3[C@@H](CC=O)C[C@@H](C)[C@@H](O)CN(C)CCC[C@H](CCCc4cnc5ccccc5c4)OC(=O)C[C@@H](OC(=O)CC)[C@@H]3OC)O[C@@H]2C)C[C@@]1(C)O
0.06 (≈ 0.0608 µM)	0.03 (≈ 0.0304 µM)	0.06 (≈ 0.0608 µM)	> 128	0.5 (≈ 0.507 µM)	1 (≈ 1.01 µM)	32 (≈ 32.4 µM)	2 (≈ 2.03 µM)	8 (≈ 8.11 µM)	8 (≈ 8.11 µM)	0.5 (≈ 0.507 µM)	1 (≈ 1.01 µM)	0.25 (≈ 0.253 µM)	> 128	0.25 (≈ 0.253 µM)	0.015 (≈ 0.0152 µM)	0.03 (≈ 0.0304 µM)	0.03 (≈ 0.0304 µM)	128 (≈ 130 µM)	128 (≈ 130 µM)	MIC (Streptococcus pneumoniae [1]; [26]): 8 µg/mL (≈ 8.11 µM); MIC (Moraxella catarrhalis [7]; [27]): 1 µg/mL (≈ 1.01 µM); MIC (Streptococcus pneumoniae [23]): 128 µg/mL (≈ 130 µM); MIC (Streptococcus pneumoniae [24]): 8 µg/mL (≈ 8.11 µM); MIC (Staphylococcus aureus [25]): 0.5 µg/mL (≈ 0.507 µM)	CCOC(=O)[C@H]1[C@H](C)O[C@@H](O[C@H]2[C@H](N(C)C)[C@@H](O)[C@H](O[C@H]3[C@@H](CC=O)C[C@@H](C)[C@@H](O)CN(C)CCC[C@H](C/C=C/c4cnc5ccccc5c4)OC(=O)C[C@@H](OC(=O)CC)[C@@H]3OC)O[C@@H]2C)C[C@@]1(C)O
0.03 (≈ 0.0304 µM)	0.03 (≈ 0.0304 µM)	0.06 (≈ 0.0608 µM)	> 128	0.25 (≈ 0.253 µM)	1 (≈ 1.01 µM)	32 (≈ 32.4 µM)	4 (≈ 4.06 µM)	8 (≈ 8.11 µM)	8 (≈ 8.11 µM)	0.25 (≈ 0.253 µM)	0.5 (≈ 0.507 µM)	0.25 (≈ 0.253 µM)	> 128	0.25 (≈ 0.253 µM)	0.015 (≈ 0.0152 µM)	0.03 (≈ 0.0304 µM)	0.015 (≈ 0.0152 µM)	> 128	> 128	MIC (Streptococcus pneumoniae [1]; [26]): 8 µg/mL (≈ 8.11 µM); MIC (Moraxella catarrhalis [7]; [27]): 1 µg/mL (≈ 1.01 µM); MIC (Streptococcus pneumoniae [23]): > 128 µg/mL; MIC (Streptococcus pneumoniae [24]): 8 µg/mL (≈ 8.11 µM); MIC (Staphylococcus aureus [25]): 0.25 µg/mL (≈ 0.253 µM)	CCOC(=O)[C@H]1[C@H](C)O[C@@H](O[C@H]2[C@H](N(C)C)[C@@H](O)[C@H](O[C@H]3[C@@H](CC=O)C[C@@H](C)[C@@H](O)CN(C)CCC[C@H](C/C=C/c4ccc5ncccc5c4)OC(=O)C[C@@H](OC(=O)CC)[C@@H]3OC)O[C@@H]2C)C[C@@]1(C)O
0.06	0.06	0.13	> 128	0.5	2	32	1	8	16	0.5	1	0.25	> 128	0.5	0.03	0.06	0.06	> 128	> 128	MIC (Streptococcus pneumoniae [1]): 64 µg/mL; MIC (Moraxella catarrhalis [7]): 2 µg/mL; MIC (Streptococcus pneumoniae [23]): > 128 µg/mL; MIC (Streptococcus pneumoniae [24]): 16 µg/mL; MIC (Staphylococcus aureus [25]): 0.5 µg/mL	CCOC(=O)[C@H]1[C@H](C)O[C@@H](O[C@H]2[C@H](N(C)C)[C@@H](O)[C@H](O[C@H]3[C@@H](CC=O)C[C@@H](C)[C@@H](O)CN(C)CCC(CCCc4cnc5ccccc5c4)NC(=O)C[C@@H](OC(=O)CC)[C@@H]3OC)O[C@@H]2C)C[C@@]1(C)O (mixture of isomers)
